# ChEMBL document CHEMBL1141075, “4-Oxo-4,7-dihydrothieno[2,3-b]pyridines as non-nucleoside inhibitors of human cytomegalovirus and related herpesvirus polymerases” (J Med Chem, 2005)
# Tests used:
# [1] = system: HFF; experiment: Antiviral activity against Varicella-Zoster virus (Webster strain) grown on human foreskin fibroblast cells determined by vedduction in plaque formation upon incubation at 37 degrees C with the compound dissolved in DMSO until plaque were formed; format: functional, cell-based
# Method in brief: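 Monolayers of human foreskin fibroblasts were infected with about 50 PFU per well for 1 h at 37 °C. The inoculum was then replaced with DMEM containing 10% FBS, 0.8% carboxymethyl cellulose and diluted compound from 200-fold DMSO stocks. Plates were incubated at 37 °C until plaques formed. Plaques were counted microscopically or after 0.1% crystal violet staining. IC50 came from linear regression of % inhibition versus untreated controls.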
# [2] = target: T1, DNA polymerase catalytic subunit (Human cytomegalovirus (strain AD169) (HHV-5) (Human herpesvirus 5), UniProt P08546); experiment: Inhibition of human cytomegalovirus DNA polymerase (95 uL) activity in a solution containing […] HEPES (pH 7.5), incubation for 12 minutes at 26 degrees C; set-up: species or system Human betaherpesvirus 5
# T1 sequence (P08546 whole entry): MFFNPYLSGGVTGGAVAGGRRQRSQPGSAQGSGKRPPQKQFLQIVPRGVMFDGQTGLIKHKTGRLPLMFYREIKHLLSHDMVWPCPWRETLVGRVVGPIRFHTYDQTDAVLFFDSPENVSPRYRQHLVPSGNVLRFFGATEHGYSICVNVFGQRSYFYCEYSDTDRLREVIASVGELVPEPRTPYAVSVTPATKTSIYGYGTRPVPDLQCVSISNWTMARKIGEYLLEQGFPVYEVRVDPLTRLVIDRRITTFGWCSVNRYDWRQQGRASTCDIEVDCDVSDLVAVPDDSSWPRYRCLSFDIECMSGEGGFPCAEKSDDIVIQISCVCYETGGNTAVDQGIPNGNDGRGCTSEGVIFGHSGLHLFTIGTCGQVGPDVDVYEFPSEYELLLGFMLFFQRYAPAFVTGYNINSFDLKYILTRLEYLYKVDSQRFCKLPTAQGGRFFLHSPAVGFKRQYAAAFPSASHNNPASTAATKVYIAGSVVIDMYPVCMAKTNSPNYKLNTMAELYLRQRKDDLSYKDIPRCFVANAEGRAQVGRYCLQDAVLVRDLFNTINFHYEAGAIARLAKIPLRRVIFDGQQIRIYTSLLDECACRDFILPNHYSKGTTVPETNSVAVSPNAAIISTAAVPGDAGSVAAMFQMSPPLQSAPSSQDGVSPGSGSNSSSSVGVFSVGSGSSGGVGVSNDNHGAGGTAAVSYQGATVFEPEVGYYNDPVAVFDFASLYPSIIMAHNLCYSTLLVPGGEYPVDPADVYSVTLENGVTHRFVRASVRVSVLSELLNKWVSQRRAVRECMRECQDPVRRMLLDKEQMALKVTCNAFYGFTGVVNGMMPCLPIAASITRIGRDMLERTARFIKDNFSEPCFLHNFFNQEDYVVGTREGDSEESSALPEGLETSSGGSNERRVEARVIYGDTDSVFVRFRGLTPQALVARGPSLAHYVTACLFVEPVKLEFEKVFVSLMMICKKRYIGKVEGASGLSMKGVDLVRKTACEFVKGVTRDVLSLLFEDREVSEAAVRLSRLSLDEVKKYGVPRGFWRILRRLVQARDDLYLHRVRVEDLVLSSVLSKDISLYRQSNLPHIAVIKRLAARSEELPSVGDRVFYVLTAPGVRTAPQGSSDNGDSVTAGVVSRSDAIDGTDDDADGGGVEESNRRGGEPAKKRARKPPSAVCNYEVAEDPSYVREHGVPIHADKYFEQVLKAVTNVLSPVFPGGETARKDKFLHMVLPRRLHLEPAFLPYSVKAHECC
# [3] = system: Vero; experiment: Antiviral activity against herpes simplex virus type 1 (KOS strain) grown on human foreskin fibroblast cells determined by vedduction in plaque formation upon incubation at 37 degrees C with the compound dissolved in DMSO until plaque were formed; format: functional, cell-based
# Method in brief: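 HSV-1 KOS, about 50 PFU per well, was adsorbed for 1 h at 37 °C. The inoculum was then replaced with drug dilutions from 200-fold DMSO stocks in DMEM containing 10% FBS and 0.8% carboxymethyl cellulose. Cultures were kept at 37 °C until plaques appeared. Plaques were counted microscopically or by crystal violet staining (0.1% in 20% ethanol). IC50 came from linear regression of % inhibition relative to the uninhibited control.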
# [4] = target: T2, DNA polymerase catalytic subunit (Varicella-zoster virus (strain Dumas) (HHV-3) (Human herpesvirus 3), UniProt P09252); experiment: Inhibition of Varicella-Zoster virus DNA polymerase (95 uL) activity in a solution containing […] HEPES (pH 7.5), incubation for 12 minutes at 26 degrees C; set-up: species or system Human alphaherpesvirus 3
# T2 sequence (P09252 whole entry): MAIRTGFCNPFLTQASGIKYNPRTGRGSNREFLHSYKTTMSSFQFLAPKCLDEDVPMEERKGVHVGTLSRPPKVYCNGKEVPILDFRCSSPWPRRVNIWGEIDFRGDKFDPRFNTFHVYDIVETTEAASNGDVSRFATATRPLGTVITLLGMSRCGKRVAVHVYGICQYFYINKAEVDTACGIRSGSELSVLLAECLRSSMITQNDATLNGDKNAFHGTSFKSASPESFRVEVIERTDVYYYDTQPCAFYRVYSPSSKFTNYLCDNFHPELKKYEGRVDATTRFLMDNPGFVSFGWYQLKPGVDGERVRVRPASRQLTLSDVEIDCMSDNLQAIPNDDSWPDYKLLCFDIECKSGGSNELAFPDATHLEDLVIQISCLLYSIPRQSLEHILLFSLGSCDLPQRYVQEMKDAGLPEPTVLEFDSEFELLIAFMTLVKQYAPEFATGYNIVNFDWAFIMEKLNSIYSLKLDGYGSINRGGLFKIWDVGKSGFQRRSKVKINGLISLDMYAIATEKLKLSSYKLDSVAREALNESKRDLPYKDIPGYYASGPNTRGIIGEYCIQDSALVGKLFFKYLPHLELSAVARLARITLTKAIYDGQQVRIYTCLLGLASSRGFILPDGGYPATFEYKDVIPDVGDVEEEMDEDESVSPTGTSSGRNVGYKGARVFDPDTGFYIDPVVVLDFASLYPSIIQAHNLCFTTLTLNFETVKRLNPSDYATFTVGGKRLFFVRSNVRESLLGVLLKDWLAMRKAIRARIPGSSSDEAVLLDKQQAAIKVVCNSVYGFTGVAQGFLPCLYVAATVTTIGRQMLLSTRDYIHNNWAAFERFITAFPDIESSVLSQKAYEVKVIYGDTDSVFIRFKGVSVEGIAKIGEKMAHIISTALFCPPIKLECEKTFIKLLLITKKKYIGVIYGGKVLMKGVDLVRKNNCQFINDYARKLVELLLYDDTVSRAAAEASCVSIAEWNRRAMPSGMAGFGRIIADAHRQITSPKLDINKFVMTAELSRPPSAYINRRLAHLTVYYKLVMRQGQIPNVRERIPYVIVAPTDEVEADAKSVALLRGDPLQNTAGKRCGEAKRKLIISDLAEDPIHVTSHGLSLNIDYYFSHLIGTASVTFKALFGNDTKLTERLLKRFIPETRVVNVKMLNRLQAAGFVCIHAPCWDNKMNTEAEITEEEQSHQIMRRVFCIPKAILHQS
SMILES,IC50 [1],IC50 [2],IC50 [3],IC50 [4]
Cn1cc(C(=O)NCc2ccc(Cl)cc2)c(=O)c2cc(CN3CCOCC3)ccc21,340 nM,700 nM,3500 nM,
O=C(NCc1ccc(Cl)cc1)c1cnc2ccc(CCCO)cc2c1O,170 nM,400 nM,7400 nM,70 nM
Cn1cc(C(=O)NCc2ccc(Cl)cc2)c(=O)c2cc(CN3CCOCC3)sc21,770 nM,,3700 nM,770 nM
